Details in all cases: 0.5 h
Experiment [1] addresses T1, Aromatase (Homo sapiens, UniProt P11511).
T1 sequence (P11511 whole entry): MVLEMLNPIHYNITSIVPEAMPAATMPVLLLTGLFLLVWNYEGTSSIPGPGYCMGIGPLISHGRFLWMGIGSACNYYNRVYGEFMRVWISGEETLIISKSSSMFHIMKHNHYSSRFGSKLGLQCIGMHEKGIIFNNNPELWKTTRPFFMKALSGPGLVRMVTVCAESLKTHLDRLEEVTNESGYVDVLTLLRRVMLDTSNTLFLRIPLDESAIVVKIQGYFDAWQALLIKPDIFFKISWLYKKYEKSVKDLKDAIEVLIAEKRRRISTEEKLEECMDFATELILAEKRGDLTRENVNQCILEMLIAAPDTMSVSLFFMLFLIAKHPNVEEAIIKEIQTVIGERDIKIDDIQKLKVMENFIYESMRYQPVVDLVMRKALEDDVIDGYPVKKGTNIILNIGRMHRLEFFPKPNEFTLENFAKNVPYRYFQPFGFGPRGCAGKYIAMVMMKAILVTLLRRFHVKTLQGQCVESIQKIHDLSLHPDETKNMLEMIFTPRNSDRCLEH
The experiment can be described thus: Inhibition of human recombinant aromatase at 300 nM after 30 mins relative to control. A digest of the protocol: (§1)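 Human recombinant aromatase (CYP19) expressed in insect cells via baculovirus; fluorogenic substrate methoxy-4-trifluoromethylcoumarin, 3 µM in the reaction. Compounds in acetone, serially diluted 1:3 in NADPH-cofactor buffer. Reaction started with prewarmed enzyme–substrate mix, 30 min at 37 °C. Fluorescence read at 409 nm excitation / 530 nm emission. Blank lacks enzyme. Inhibition as % of no-inhibitor control; mean ± SD, n = 4; Student t test.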

Experiment [2] deals with T1, Aromatase. The experiment can be described thus: Inhibition of human recombinant aromatase at 1 uM after 30 mins relative to control. A digest of the protocol: as §1
In experiment [3] the target is T1, Aromatase. The experiment can be described thus: Inhibition of human recombinant aromatase at 3 uM after 30 mins relative to control. In outline: as §1
Experiment [4] deals with T1, Aromatase. The experiment can be described thus: Inhibition of human recombinant aromatase at 10 uM after 30 mins relative to control. In outline:
as §1

Turning to `COc1cc2c(cc1C(C)C)CC[C@@H]1C(C)(C)CCC[C@]21C`, the inhibition at 0.3 µM on Aromatase [1] turned out to be 15.2%. Besides, the inhibition at 1 µM on Aromatase [2] was 15.9%. Besides, the inhibition at 3 µM on Aromatase [3] was found to be 18.4%. Further, at Aromatase [4], the inhibition at 10 µM came out at 19.7%.
The matching figures for `CC(C)c1cc(C=O)c([C@@]2(C)CCCC(C)(C)[C@H]2C=O)cc1O`: 22.2%, 24.5%, 24.9% and 25.1%.
For `CC(=O)N1CCN(c2ccc(OC[C@H]3CO[C@](Cn4ccnc4)(c4ccc(Cl)cc4Cl)O3)cc2)CC1` [KETOCONAZOLE] the same measures were 81.7%, 84.2%, 87.5% and 87.9%.
For `CC(C)c1cc(C=O)c2c(c1O)[C@H](O)[C@H]1C(C)(C)CCC[C@]21C` [STANDISHINAL] the same measures were 1.1%, 10.3%, 6.7% and 23.7%.
In the case of `COc1cc2c(cc1C(C)C)CC[C@H]1C(C)(C)CCC[C@]21C`, on Aromatase [1], the inhibition at 0.3 µM amounted to 9%. In addition, on Aromatase [2], the inhibition at 1 µM was 2.2%. Further, the inhibition at 3 µM at Aromatase [3] was 4.1%. Also, at Aromatase [4], the inhibition at 10 µM was 4.8%.
For `CC(C)c1cc(C=O)c([C@@]2(C)CCCC(C)(C)[C@@H]2C=O)cc1O` the same measures were 5.9%, less than 0%, 3.3% and 9.2%.
For `COc1cc2c(cc1C(C)C)C(=O)C[C@@H]1C(C)(C)CCC[C@]21C` the same measures were 20.7%, 28.7%, 23.9% and 19.5%.
With `COc1cc2c(cc1C(C)C)C(=O)C[C@H]1C(C)(C)CCC[C@]21C`, the inhibition at 0.3 µM at Aromatase [1] is less than 0%. Moreover, the inhibition at 1 µM on Aromatase [2] was 18.1%. For the same molecule, the inhibition at 3 µM at Aromatase [3] stood at 6.7%. For the same molecule, the inhibition at 10 µM on Aromatase [4] came to 19.8%.
Turning to `N#Cc1ccc(C(c2ccc(C#N)cc2)n2cncn2)cc1` [LETROZOLE], at Aromatase [1], the inhibition at 0.3 µM worked out at 89.3%. Besides, the inhibition at 1 µM at Aromatase [2] is 91.1%. Further, the inhibition at 3 µM on Aromatase [3] turned out to be 83.8%. Further, the inhibition at 10 µM on Aromatase [4] is 92.5%.
For the molecule `COc1cc2c(cc1C(C)C)C=C[C@@H]1C(C)(C)CCC[C@]21C`, the inhibition at 0.3 µM on Aromatase [1] is 16.2%. Besides, the inhibition at 1 µM on Aromatase [2] amounted to 19.7%. Moreover, the inhibition at 3 µM at Aromatase [3] was found to be 18.6%. Further, on Aromatase [4], the inhibition at 10 µM turned out to be 19.8%.

(Values after ChEMBL document CHEMBL1142921, “Synthesis of DL-standishinal and its related compounds for the studies on structure-activity relationship of inhibitory activity against aromatase” (Bioorg Med Chem, 2007).)
